Measurements: ChEMBL document CHEMBL2311424, “Inhibitors of human immunodeficiency virus type 1 (HIV-1) attachment 13. Synthesis and profiling of a novel amminium prodrug of the HIV-1 attachment inhibitor BMS-585248” (J Med Chem, 2013)

Legend:
[1] = Drug excretion in bile duct cannulated Sprague-Dawley rat urine at 1 mg/kg, iv up to 2 hrs; format: ADME, organism-based; parameters: dose 1 mg/kg, route intravenous; conditions: read-out: Drug excretion
Procedure, shortened: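 Bile duct/jugular vein cannulated male rats (n = 3) given prodrug 1 mg/kg IV; plasma, bile and urine collected up to 6 h. Biotransformation profiled by UPLC on C18 at 40 °C with gradient elution, positive electrospray full-scan MS and data-dependent MS/MS; relative percentages of prodrug, N-acetyl conjugate and parent reported.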

[2] = test system: Rattus norvegicus; assay: AUC in dual cannulated portal vein Sprague-Dawley rat assessed as BMS-585248 level at 5 mg/kg, po; format: ADME, organism-based, Plasma; parameters: dose 5 mg/kg, route oral; conditions: in vivo
[3] = test system: Rattus norvegicus; assay: Cmax in dual cannulated portal vein Sprague-Dawley rat assessed as BMS-585248 level at 5 mg/kg, po; format: ADME, organism-based; parameters: dose 5 mg/kg, route oral; conditions: in vivo
[4] = AUC in dual cannulated portal vein Sprague-Dawley rat at 5 mg/kg, po; format: ADME, organism-based; parameters: dose 5 mg/kg, route oral; conditions: plasma
[5] = Cmax in dual cannulated portal vein Sprague-Dawley rat at 5 mg/kg, po; format: ADME, organism-based; parameters: dose 5 mg/kg, route oral
[6] = test system: Rattus norvegicus; assay: AUClast in Sprague-Dawley rat assessed as BMS-585248 level at 5 mg/kg, po; format: ADME, organism-based, Plasma; parameters: time 0 - last, dose 5 mg/kg, route oral; conditions: in vivo
Procedure, shortened: (§1)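 Male rats (n = 3 per group) pretreated 2 days with saline or an antibiotic mix (bacitracin 400 mg/kg BID, neomycin sulfate 400 mg/kg BID, tetracycline 200 mg/kg), then given prodrug 5 mg/kg orally. Plasma to 24 h, stored −20 °C, LC/MS/MS quantitation of prodrug and parent.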

[7] = test system: Rattus norvegicus; assay: AUClast in bacitracin, neomycin sulfate and tetracycline treated Sprague-Dawley rat assessed as BMS-585248 level at 5 mg/kg, po; format: ADME, organism-based, Plasma; parameters: dose 5 mg/kg, route oral, time 0 - last; conditions: in vivo; procedure, shortened: as §1
[8] = test system: Rattus norvegicus; assay: Cmax in bacitracin, neomycin sulfate and tetracycline treated Sprague-Dawley rat assessed as BMS-585248 level at 5 mg/kg, po; format: ADME, organism-based; parameters: dose 5 mg/kg, route oral; conditions: in vivo; procedure, shortened: as §1
[9] = test system: Rattus norvegicus; assay: Total AUC in Sprague-Dawley rat assessed as BMS-585248 level at 200 mg/kg, po; format: ADME, organism-based; parameters: time AUCmax, dose 200 mg/kg, route oral; conditions: in vivo
Procedure, shortened: (§2)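 Oral dose escalation in male rats, groups of three, dosed by gavage from solutions in water with 0.5% methylcellulose: prodrug trifluoroacetate salt at 5, 25 and 200 mg/kg; parent at 15, 75 and 200 mg/kg. Plasma analysed by LC/MS/MS; noncompartmental PK.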

[10] = test system: Rattus norvegicus; assay: Total AUC in Sprague-Dawley rat assessed as BMS-585248 level at 25 mg/kg, po; format: ADME, organism-based; parameters: time AUCmax, dose 25 mg/kg, route oral; conditions: in vivo; procedure, shortened: as §2
[11] = test system: Rattus norvegicus; assay: Total AUC in Sprague-Dawley rat assessed as BMS-585248 level at 5 mg/kg, po; format: ADME, organism-based; parameters: dose 5 mg/kg, route oral, time AUCmax; conditions: in vivo; procedure, shortened: as §2
[12] = test system: Rattus norvegicus; assay: Cmax in Sprague-Dawley rat assessed as BMS-585248 level at 200 mg/kg, po; format: ADME, organism-based; parameters: dose 200 mg/kg, route oral; conditions: in vivo; procedure, shortened: as §2
[13] = test system: Rattus norvegicus; assay: Cmax in Sprague-Dawley rat assessed as BMS-585248 level at 25 mg/kg, po; format: ADME, organism-based; parameters: dose 25 mg/kg, route oral; conditions: in vivo; procedure, shortened: as §2
[14] = test system: Rattus norvegicus; assay: Cmax in Sprague-Dawley rat assessed as BMS-585248 level at 5 mg/kg, po; format: ADME, organism-based; parameters: dose 5 mg/kg, route oral; conditions: in vivo; procedure, shortened: as §2
[15] = test system: Rattus norvegicus; assay: AUC in Sprague-Dawley rat assessed as BMS-585248 level at 5 mg/kg, po; format: ADME, organism-based, Plasma; parameters: dose 5 mg/kg, route oral; conditions: in vivo
Procedure, shortened: (§3)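 Male rats, groups of three; prodrug trifluoroacetate salt given by IV bolus (1 mg/kg) or oral gavage (5 mg/kg) after overnight fast, both from a 1 mg/mL solution in PEG-400/ethanol 90/10 v/v. Plasma sampled up to 24 h, stored at −20 °C, parent and prodrug quantified by LC/MS/MS; noncompartmental analysis.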

[16] = AUC in Sprague-Dawley rat at 5 mg/kg, po; format: ADME, organism-based; parameters: dose 5 mg/kg, route oral; conditions: plasma; procedure, shortened: as §3
[17] = test system: Rattus norvegicus; assay: Cmax in Sprague-Dawley rat assessed as BMS-585248 level at 5 mg/kg, po after 6 hrs; format: ADME, organism-based; parameters: dose 5 mg/kg, route oral; conditions: in vivo
[18] = Cmax in Sprague-Dawley rat at 5 mg/kg, po after 6 hrs; format: ADME, organism-based; parameters: dose 5 mg/kg, route oral; conditions: in vivo
[19] = test system: Rattus norvegicus; assay: AUC in Sprague-Dawley rat assessed as BMS-585248 level at 1 mg/kg, iv; format: ADME, organism-based, Plasma; parameters: dose 1 mg/kg, route intravenous; conditions: in vivo; procedure, shortened: as §3
[20] = AUC in Sprague-Dawley rat at 1 mg/kg, iv; format: ADME, organism-based; parameters: dose 1 mg/kg, route intravenous; conditions: plasma; procedure, shortened: as §3
[21] = Half life in Sprague-Dawley rat at 1 mg/kg, iv; format: ADME, organism-based; parameters: dose 1 mg/kg, route intravenous; conditions: in vivo; procedure, shortened: as §3
[22] = test system: Rattus norvegicus; assay: Prodrug conversion in Sprague-Dawley rat assessed as BMS-585248 level at 1 mg/kg, iv after 5 mins; format: ADME, organism-based; parameters: dose 1 mg/kg, route intravenous; conditions: in vivo; procedure, shortened: as §3
[23] = Volume of distribution in Sprague-Dawley rat at 1 mg/kg, iv; format: ADME, organism-based; parameters: dose 1 mg/kg, route intravenous; conditions: in vivo; procedure, shortened: as §3
[24] = Clearance in Sprague-Dawley rat at 1 mg/kg, iv; format: ADME, organism-based; parameters: dose 1 mg/kg, route intravenous; conditions: in vivo; procedure, shortened: as §3
[25] = Permeability across human Caco2 cells; format: ADME, cell-based; conditions: Caco-2, read-out: permeability
[26] = Aqueous solubility of the compound; format: physicochemical
[27] = test system: Human immunodeficiency virus 1; assay: Antiviral activity against HIV1; format: functional, organism-based
[28] = test system: Hepatocyte; assay: Prodrug activation in rat hepatocytes assessed as BMS-585248 formation; format: cell-based
Procedure, shortened: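 In-house isolated rat hepatocytes incubated with prodrug (10 μM final) for 2 h at 37 °C in humidified 95/5% air/CO2; aliquots quenched in ice-cold acetonitrile, centrifuged, prodrug and parent quantified by LC/MS/MS.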

[29] = test system: Liver microsomes; assay: Prodrug activation in rat liver microsomes assessed as BMS-585248 formation; parameters: species or system Microsome
Procedure, shortened: (§4)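 Rat liver cytosol (2 mg/mL) or microsomes (1 mg/mL) incubated with prodrug (10 μM final) and 1 mM NADPH up to 2 h at 37 °C, shaking; anaerobic runs used nitrogen-purged 0.1 M phosphate buffer with 10 mM MgCl2 under humidified nitrogen for 60 min. Acetonitrile quench, LC/MS/MS of prodrug and parent.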

[30] = test system: Liver; assay: Prodrug activation in rat liver cytosol assessed as BMS-585248 formation; format: tissue-based; procedure, shortened: as §4
[31] = test system: Plasma; assay: Prodrug activation in rat plasma assessed as BMS-585248 formation; format: cell-free
Procedure, shortened: (§5)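 Prodrug at 10 μM final incubated 60 min at 37 °C in Tris-HCl buffer pH 7.4, rat blood or rat plasma, aerobic. Aliquots quenched with equal volume ice-cold acetonitrile, centrifuged, supernatant analysed by LC/MS/MS for prodrug and parent.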

[32] = Prodrug activation in Tris-HCl buffer assessed as BMS-585248 formation at pH 7.4; procedure, shortened: as §5
[33] = test system: Blood; assay: Prodrug activation in rat blood assessed as BMS-585248 formation; format: tissue-based; procedure, shortened: as §5
[34] = test system: Canis familiaris; assay: AUC in beagle dog assessed as BMS-585248 level at 5 mg/kg, po; format: ADME, organism-based, Canis lupus familiaris, Plasma; parameters: dose 5 mg/kg, route oral; conditions: in vivo
[35] = AUC in beagle dog at 5 mg/kg, po; format: ADME, organism-based, Canis lupus familiaris; parameters: dose 5 mg/kg, route oral; conditions: plasma
[36] = Cmax in beagle dog at 5 mg/kg, po; format: ADME, organism-based, Canis lupus familiaris; parameters: dose 5 mg/kg, route oral; conditions: in vivo
[37] = Half life in beagle dog at 1 mg/kg, iv; format: ADME, organism-based, Canis lupus familiaris; parameters: dose 1 mg/kg, route intravenous; conditions: in vivo
[38] = Volume of distribution in beagle dog at 1 mg/kg, iv; format: ADME, organism-based, Canis lupus familiaris; parameters: dose 1 mg/kg, route intravenous; conditions: in vivo
[39] = Clearance in beagle dog at 1 mg/kg, iv; format: ADME, organism-based, Canis lupus familiaris; parameters: dose 1 mg/kg, route intravenous; conditions: in vivo
[40] = AUClast in Sprague-Dawley rat at 5 mg/kg, po; format: ADME, organism-based; parameters: time 0 - last, dose 5 mg/kg, route oral; conditions: plasma; procedure, shortened: as §1
[41] = AUClast in bacitracin, neomycin sulfate and tetracycline treated Sprague-Dawley rat at 5 mg/kg, po; format: ADME, organism-based; parameters: time 0 - last, dose 5 mg/kg, route oral; conditions: plasma; procedure, shortened: as §1
[42] = test system: Rattus norvegicus; assay: Cmax in bacitracin, neomycin sulfate and tetracycline treated Sprague-Dawley rat at 5 mg/kg, po; format: ADME, organism-based; parameters: dose 5 mg/kg, route oral; conditions: in vivo; procedure, shortened: as §1
[43] = Total AUC in Sprague-Dawley rat at 200 mg/kg, po; format: ADME, organism-based; parameters: time AUCmax, dose 200 mg/kg, route oral; conditions: in vivo; procedure, shortened: as §2
[44] = Total AUC in Sprague-Dawley rat at 75 mg/kg, po; format: ADME, organism-based; parameters: time AUCmax, dose 75 mg/kg, route oral; conditions: in vivo; procedure, shortened: as §2
[45] = Cmax in Sprague-Dawley rat at 75 mg/kg, po; format: ADME, organism-based; parameters: dose 75 mg/kg, route oral; conditions: in vivo; procedure, shortened: as §2
[46] = Cmax in Sprague-Dawley rat at 200 mg/kg, po; format: ADME, organism-based; parameters: dose 200 mg/kg, route oral; conditions: in vivo; procedure, shortened: as §2
[47] = Cmax in Sprague-Dawley rat at 15 mg/kg, po; conditions: in vivo
[48] = Total AUC in Sprague-Dawley rat at 15 mg/kg, po; conditions: in vivo

N[n+]1ccn(-c2ncc(F)c3c(C(=O)C(=O)N4CCN(C(=O)c5ccccc5)CC4)c[nH]c23)n1.O=C([O-])C(F)(F)F
dose excreted at 2 h [1]: 80%
AUC [2]: 23.873 µM·h
Cmax [3]: 2140 nM
AUC [4]: 0.035 µM·h
Cmax [5]: 74 nM
AUClast [6]: 0.112 µM·h
AUClast [7]: 0.148 µM·h
Cmax [8]: 79 nM
AUC [9]: 996 µM·h
AUC [10]: 72 µM·h
AUC [11]: 8 µM·h
Cmax [12]: 77000 nM
Cmax [13]: 12000 nM
Cmax [14]: 1300 nM
AUC [15]: 28.098 µM·h
AUC [16]: 0.0208 µM·h
Cmax [17]: 3120 nM
Cmax [18]: 23 nM
AUC [19]: 3.22 µM·h
AUC [20]: 1.55 µM·h
half-life [21]: 18 min
Drug metabolism [22]: Active
Vd [23]: 0.29 L/kg
clearance [24]: 23 mL/min/kg

CC(=O)N[n+]1ccn(-c2ncc(F)c3c(C(=O)C(=O)N4CCN(C(=O)c5ccccc5)CC4)c[nH]c23)n1
dose excreted at 2 h [1]: 16.5%

N[n+]1ccn(-c2ncc(F)c3c(C(=O)C(=O)N4CCN(C(=O)c5ccccc5)CC4)c[nH]c23)n1.[Cl-]
Papp [25]: 1.5 ×10⁻⁶ cm/s
solubility [26]: 1760 µg/mL
EC50 [27]: 1.76 nM
Drug metabolism [28]: Not Active
Drug metabolism [29]: Not Active
Drug metabolism [30]: Not Active
Drug metabolism [31]: Not Active
Drug metabolism [32]: Not Active
Drug metabolism [33]: Not Active
AUC [34]: 8.064 µM·h
AUC [35]: 0.217 µM·h
Cmax [36]: 139 nM
half-life [37]: 54 min
Vd [38]: 0.3 L/kg
clearance [39]: 13.8 mL/min/kg

O=C(C(=O)N1CCN(C(=O)c2ccccc2)CC1)c1c[nH]c2c(-n3ccnn3)ncc(F)c12
EC50 [27]: 0.06 nM
dose excreted at 2 h [1]: 3.5%
AUC(0-t) [40]: 47.5 µM·h
AUC(0-t) [41]: 13.8 µM·h
Cmax [42]: 18 nM
AUC [43]: 145 µM·h
AUC [44]: 115 µM·h
Cmax [45]: 8400 nM
Cmax [46]: 11000 nM
Cmax [47]: 6600 nM
AUC [48]: 42 µM·h
